Data published in ChEMBL document CHEMBL4765236, “Insights into the Antimicrobial Activity and Cytotoxicity of Engineered α-Helical Peptide Amphiphiles” (J Med Chem, 2016).
The source made the active and inactive calls. No cut-off for these calls is given here.

Assays:
Escherichia coli [1] = experiment: Induction of morphological changes in Escherichia coli O157:H7 CICC 21530 assessed as membrane creeping at 1 times MIC after 60 mins by SEM analysis; type: functional, organism-based
Staphylococcus aureus [2] = experiment: Induction of morphological changes in Staphylococcus aureus ATCC 29213 assessed as membrane destruction at 1 times MIC after 60 mins by SEM analysis; type: functional, organism-based
Method in brief: (§1)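 S. aureus grown to exponential phase in MHB at 37 °C with shaking at 220 rpm. Cells washed twice in PBS, resuspended to OD600 0.2, then exposed to peptide at 1× MIC for 60 min at 37 °C; untreated cells served as control. Cells were pelleted, PBS-washed, fixed overnight in 2.5% glutaraldehyde at 4 °C, dehydrated through graded ethanol then tert-butanol, and imaged by SEM.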

HepG2 [3] = experiment: Induction of cell cycle arrest in human HepG2 cells assessed as accumulation at G2/M phase at 32 uM incubated for 24 hrs by annexin-V/FITC staining-based FACS flow cytometry analysis (reference value: 28.75 %); type: functional
HepG2 [4] = experiment: Induction of ROS generation in human HepG2 cells assessed as increase in fluorescence intensity up to 32 uM incubated for 8 hrs by DCFH-DA staining-based fluorescence analysis; type: functional, cell-based; conditions: dose microM <=32, time 8.0 hrs
HepG2 [5] = experiment: Induction of cell cycle arrest in human HepG2 cells assessed as accumulation at sub-G1 phase at 64 uM incubated for 24 hrs by annexin-V/FITC staining-based FACS flow cytometry analysis (reference value: 0.07%); type: functional
Staphylococcus aureus [6] = experiment: Induction of morphological changes in Staphylococcus aureus ATCC 29213 assessed as membrane stunting at 1 times MIC after 60 mins by SEM analysis; type: functional, organism-based; method in brief: as §1
Escherichia coli [7] = experiment: Induction of morphological changes in Escherichia coli O157:H7 CICC 21530 assessed as membrane destruction at 1 times MIC after 60 mins by SEM analysis; type: functional, organism-based
Staphylococcus aureus [8] = experiment: Induction of morphological changes in Staphylococcus aureus ATCC 29213 assessed as membrane creeping at 1 times MIC after 60 mins by SEM analysis; type: functional, organism-based; method in brief: as §1
HepG2 [9] = experiment: Induction of cell cycle arrest in human HepG2 cells assessed as accumulation at Go/G1 phase at 64 uM incubated for 24 hrs by annexin-V/FITC staining-based FACS flow cytometry analysis (reference value: 54.61 %); type: functional
Cell membrane [10] = experiment: Induction of cell membrane disruption in Escherichia coli O157:H7 CICC 21530 assessed as propidium iodide-positive cells at 0.5 times MIC measured after 30 mins by flow cytometry analysis (reference value: 5.7 %); type: subcellular
Staphylococcus aureus [11] = experiment: Induction of morphological changes in Staphylococcus aureus ATCC 29213 assessed as membrane blebbing at 1 times MIC after 60 mins by SEM analysis; type: functional, organism-based; method in brief: as §1
Cell membrane [12] = experiment: Induction of cell membrane disruption in Escherichia coli O157:H7 CICC 21530 assessed as propidium iodide-positive cells measured after 30 mins by flow cytometry analysis; type: subcellular
HepG2 [13] = experiment: Induction of cell cycle arrest in human HepG2 cells assessed as accumulation at S phase at 32 uM incubated for 24 hrs by annexin-V/FITC staining-based FACS flow cytometry analysis (reference value: 20.51 %); type: functional
Escherichia coli [14] = experiment: Induction of morphological changes in Escherichia coli O157:H7 CICC 21530 assessed as membrane stunting at 1 times MIC after 60 mins by SEM analysis; type: functional, organism-based
Escherichia coli [15] = experiment: Induction of morphological changes in Escherichia coli O157:H7 CICC 21530 assessed as membrane alteration at 1 times MIC after 60 mins by TEM analysis; type: functional, organism-based
Cell membrane [16] = experiment: Induction of cell membrane disruption in Escherichia coli O157:H7 CICC 21530 assessed as propidium iodide-positive cells at 1 times MIC measured after 30 mins by flow cytometry analysis (reference value: 5.7 %); type: subcellular
HepG2 [17] = experiment: Induction of cell cycle arrest in human HepG2 cells assessed as accumulation at sub-G1 phase at 32 uM incubated for 24 hrs by annexin-V/FITC staining-based FACS flow cytometry analysis (reference value: 0.07%); type: functional
HepG2 [18] = experiment: Induction of cell cycle arrest in human HepG2 cells assessed as accumulation at Go/G1 phase at 32 uM incubated for 24 hrs by annexin-V/FITC staining-based FACS flow cytometry analysis (reference value: 54.61 %); type: functional
HepG2 [19] = experiment: Induction of cell cycle arrest in human HepG2 cells assessed as accumulation at S phase at 64 uM incubated for 24 hrs by annexin-V/FITC staining-based FACS flow cytometry analysis (reference value: 20.51 %); type: functional
Escherichia coli [20] = experiment: Induction of morphological changes in Escherichia coli O157:H7 CICC 21530 assessed as membrane blebbing at 1 times MIC after 60 mins by SEM analysis; type: functional, organism-based
HepG2 [21] = experiment: Induction of cell cycle arrest in human HepG2 cells assessed as accumulation at G2/M phase at 64 uM incubated for 24 hrs by annexin-V/FITC staining-based FACS flow cytometry analysis (reference value: 28.75 %); type: functional
Escherichia coli [22] = experiment: Bactericidal activity against Escherichia coli O157:H7 CICC 21530 assessed as bacterial killing at 1 times MIC measured within 5 mins by time kill assay; type: functional, organism-based; conditions: time min <5
HepG2 [23] = experiment: Induction of apoptosis in human HepG2 cells assessed as nucleus budding at 32 uM incubated for 2 to 4 hrs by DAPI staining based confocal microscopy; type: functional, cell-based; conditions: time 2-4 hrs
Method in brief: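 HepG2 cells treated with 32 µM peptide for 2, 4 or 8 h and stained with DAPI. Nuclear morphology imaged by confocal microscopy, with untreated cells as control.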

Staphylococcus aureus [24] = experiment: Induction of morphological changes in Staphylococcus aureus ATCC 29213 assessed as membrane damage at 1 times MIC after 60 mins by TEM analysis; type: functional, organism-based
Escherichia coli [25] = experiment: Induction of morphological changes in Escherichia coli O157:H7 CICC 21530 assessed as membrane damage at 1 times MIC after 60 mins by TEM analysis; type: functional, organism-based
RAW264.7 = experiment: Antiinflammatory activity against mouse RAW264.7 cells assessed as inhibition of LPS-induced TNF-alpha production at 4 uM measured after 24 hrs by […] ELISA; type: functional, cell-based
Method in brief: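 RAW264.7 cells plated at 1-2 × 10^5 cells/mL and stimulated with 500 ng/mL LPS with or without peptide (0.5-64 µM) for 24 h at 37 °C. Controls were untreated cells and LPS alone. TNF-α in the supernatant measured by ELISA. NO measured by Griess reagent (1% sulfanilamide, 0.1% naphthylethylenediamine, 5% phosphoric acid).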

Staphylococcus aureus [26] = experiment: Induction of morphological changes in Staphylococcus aureus ATCC 29213 assessed as outflow of cytoplasm at 1 times MIC after 60 mins by TEM analysis; type: functional, organism-based
[27] = Drug localization in cytoplasm of human HepG2 cells assessed as fluorescent signal in presence of FITC-labelled peptide at 32 uM measured up to 8 hrs by DAPI staining based confocal microscopy; type: ADME, subcellular; conditions: hepg2, 8 h
Method in brief: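 HepG2 cells incubated with FITC-labelled peptide at 32 µM. Fluorescence distribution imaged by confocal laser-scanning microscopy at intervals (1, 4 and 8 h).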

Row | Substance | Activity (Escherichia coli [1]) | Activity (Staphylococcus aureus [2]) | Activity (HepG2 [3]) [%] | Activity (HepG2 [5]) [%] | Activity (Staphylococcus aureus [6]) | Activity (Escherichia coli [7]) | Activity (Staphylococcus aureus [8]) | Activity (HepG2 [9]) [%] | Activity (Cell membrane [10]) [%] | Activity (Staphylococcus aureus [11]) | Activity (Cell membrane [12]) | Activity (HepG2 [13]) [%] | Activity (Escherichia coli [14]) | Activity (Cell membrane [16]) [%] | Activity (HepG2 [17]) [%] | Activity (HepG2 [18]) [%] | Activity (HepG2 [19]) [%] | Activity (Escherichia coli [20]) | Activity (HepG2 [21]) [%] | also measured
1 | H-WGEAFSAGVHRLANGGNG-NH2 | Active | Active | 29.33 | 2.26 | Active | Active | Active | 34.77 | 14.3 | Active | Dose-dependent effect | 25.26 | Active | 22.9 | 1.06 | 52.45 | 31.61 | Active | 30.85 | Activity (HepG2 [4]): inactive; Activity (Escherichia coli [15]): Active
2 | H-WLRAFRRLVRRLARGLRR-NH2 | Active | Active | 21.23 | 77.66 | Active | Active | Active | 5.83 | 78.9 | Active | Dose-dependent effect | 33.17 | Active | 91.1 | 24.8 | 21.35 | 11.48 | Active | 5.67 | Activity (Escherichia coli [22]): Active; Activity (HepG2 [23]): Active; Activity (Staphylococcus aureus [24]): Active; Activity (Escherichia coli [25]): Active; Activity (RAW264.7): Active; Activity (Staphylococcus aureus [26]): Active
3 | H-WLRAFRRLVRRLARLLRR-NH2 | – | – | – | – | – | – | – | – | – | – | – | – | – | – | – | – | – | – | – | Drug uptake [27]: Not Active
